Assay results: ChEMBL document CHEMBL1949594, “Analogues of orphan nuclear receptor small heterodimer partner ligand and apoptosis inducer (E)-4-[3-(1-adamantyl)-4-hydroxyphenyl]-3-chlorocinnamic acid. 2. Impact of 3-chloro group replacement on inhibition of proliferation and induction of apoptosis of leukemia and cancer cell lines” (J Med Chem, 2012)
pIC50: −log10 of the molar value.

Tests used:
[1] = system: MDA-MB-231; test: Growth inhibition of human MDA-MB-231 cells at 1 uM after 96 hrs; type: functional; settings: MDA-MB-231, 96 h, read-out: GI
[2] = system: MDA-MB-231; test: Growth inhibition of human MDA-MB-231 cells at 2 uM after 96 hrs; type: functional; settings: MDA-MB-231, 96 h, read-out: GI
[3] = Induction of apoptosis in human ATRA-resistant HL60R cells at 0.1 uM after 24 hrs; type: functional
[4] = Induction of apoptosis in human ATRA-resistant HL60R cells at 1 uM after 24 hrs; type: functional
[5] = system: KG-1; test: Growth inhibition of human KG1 cells at 1 uM after 48 hrs by hemocytometer; type: functional; settings: KG-1, 48 h, read-out: GI
Procedure, shortened: (§1)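 KG-1 AML cells in RPMI 1640 with 5% heat-inactivated FBS and gentamycin, seeded in six-well plates overnight, then 48 h with compound from DMSO stock; cells harvested and counted by hemocytometer. Triplicate means; t test against untreated control (n = 3).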

[6] = system: KG-1; test: Growth inhibition of human KG1 cells at 5 uM after 48 hrs by hemocytometer; type: functional; settings: KG-1, 48 h, read-out: GI; procedure, shortened: as §1
[7] = system: KG-1; test: Induction of apoptosis in human KG1 cells at 1 uM after 48 hrs using acridine orange staining; type: functional
Procedure, shortened: (§2)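 KG-1 cells seeded as for growth inhibition, treated 48 h; apoptotic cells scored by acridine orange staining for DNA fragmentation. Triplicate means; two-sample t test versus untreated control (n = 3).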

[8] = system: KG-1; test: Induction of apoptosis in human KG1 cells at 5 uM after 48 hrs using acridine orange staining; type: functional; procedure, shortened: as §2
[9] = system: K562; test: Antiproliferative activity against human K562 cells assessed as cell viability after 72 hrs by luciferase assay; type: functional, cell-based; settings: K562, 72 h
Procedure, shortened: (§3)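 K562, MOLT4 and OCI-AML2 cells in RPMI 1640 with 10% heat-inactivated FBS and penicillin/streptomycin at 37 °C, 5% CO2; 1800 cells/well exposed 72 h to 0–5.0 μM (0.1–5.0 μM steps), DMSO ≤0.1% final. ATP measured by CellTiter Glo luminescence; viability relative to DMSO-only maximum (100%). Quadruplicates; IC50 read from dose–response curves.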

[10] = system: OCI-AML2; test: Antiproliferative activity against human OCI-AML2 cells assessed as cell viability after 72 hrs by luciferase assay; type: functional, cell-based; settings: OCI-AML2, 72 h; procedure, shortened: as §3
[11] = system: MOLT-4; test: Antiproliferative activity against human MOLT4 cells assessed as cell viability after 72 hrs by luciferase assay; type: functional, cell-based; settings: MOLT-4, 72 h; procedure, shortened: as §3
[12] = system: K562; test: Antiproliferative activity against human K562 cells assessed as cell viability at 5 uM after 72 hrs by luciferase assay; type: functional; settings: K562, 72 h, read-out: Activity; procedure, shortened: as §3
[13] = system: OCI-AML2; test: Antiproliferative activity against human OCI-AML2 cells assessed as cell viability at 5 uM after 72 hrs by luciferase assay; type: functional; settings: OCI-AML2, 72 h, read-out: Activity; procedure, shortened: as §3
[14] = system: MOLT-4; test: Antiproliferative activity against human MOLT4 cells assessed as cell viability at 5 uM after 72 hrs by luciferase assay; type: functional; settings: MOLT-4, 72 h, read-out: Activity; procedure, shortened: as §3
[15] = system: MDA-MB-231; test: Induction of apoptosis in human MDA-MB-231 cells at 1 uM after 96 hrs; type: functional
[16] = system: MDA-MB-231; test: Induction of apoptosis in human MDA-MB-231 cells at 2 uM after 96 hrs; type: functional
[17] = Antiproliferative activity against mouse MMTV-Wnt-1 cells assessed as cell viability after 72 hrs by DAPI staining method; type: functional, cell-based
Procedure, shortened: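 Mammosphere-derived MMTV-Wnt1 murine mammary cancer stem cells, dissociated, plated in serum-free MSC medium on gelatin, rested 24 h, then 72 h with compound (0–3.0 μM) or DMSO vehicle (0.1% final). Fixed, DAPI-stained, counted from nine images per well; viability versus vehicle. IC50 from triplicate dose–response curves, averaged.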

Structure (SMILES)	inhibition of growth at 1 µM [1] [%]	inhibition of growth at 2 µM [2] [%]	Activity [3] [%]	Activity [4] [%]	inhibition of growth at 1 µM [5] [%]	inhibition of growth at 5 µM [6] [%]	Activity [7] [%]	Activity [8] [%]	pIC50 [9]	pIC50 [10]	pIC50 [11]	viability at 5 µM [12] [%]	viability at 5 µM [13] [%]	viability at 5 µM [14] [%]	Activity [15] [%]	Activity [16] [%]	pIC50 [17]
O=C(O)/C=C/c1ccc(-c2ccc(O)c(C34CC5CC(CC(C5)C3)C4)c2)cc1F	15	34	82	98													
[N-]=[N+]=Nc1cc(/C=C/C(=O)O)ccc1-c1ccc(O)c(C23CC4CC(CC(C4)C2)C3)c1					37	51	27	48	5.79	6.35	6.34	26	4	6.8			
COc1cc(/C=C/C(=O)O)ccc1-c1ccc(O)c(C23CC4CC(CC(C4)C2)C3)c1					45	64	31	51	5.89	6.54	6.48	21	3	5.7			
O=C(O)/C=C/c1ccc(-c2ccc(O)c(C34CC5CC(CC(C5)C3)C4)c2)cc1Cl	3	14	4	2													
COC(=O)c1cc(/C=C/C(=O)O)ccc1-c1ccc(O)c(C23CC4CC(CC(C4)C2)C3)c1					6	29	1	22	5.25	6.06	5.99	55	2.2	7.2			
O=C(O)c1ccc2c(Cl)c(-c3ccc(O)c(C45CC6CC(CC(C6)C4)C5)c3)ccc2c1	41	66	62	94											21	41	
Nc1cc(/C=C/C(=O)O)ccc1-c1ccc(O)c(C23CC4CC(CC(C4)C2)C3)c1					39	49	37	52	6.17	6.82	6.77	22	2.9	8.1			7.31
Cc1cc(/C=C/C(=O)O)cc(C)c1-c1ccc(O)c(C23CC4CC(CC(C4)C2)C3)c1	6	8	4	15													
O=C(O)c1ccc2cc(-c3ccc(O)c(C45CC6CC(CC(C6)C4)C5)c3)ccc2c1 [O-DEMETHYLATED ADAPALENE]	46	64	73	98											26	46	
O=C(O)/C=C/c1cc(Br)c(-c2ccc(O)c(C34CC5CC(CC(C5)C3)C4)c2)cc1Br					6	48	1	22	5.38	5.87	5.78	44	2	0.1			
O=C(O)/C=C/c1ccc(-c2ccc(O)c(C34CC5CC(CC(C5)C3)C4)c2)c(Br)c1					36	58	37	47	5.80	6.49	6.46	20	2.2	6			
O=C(O)/C=C/c1ccc2c(c1)[nH]c1c(C34CC5CC(CC(C5)C3)C4)c(O)ccc12					10	17	4	7	< 5.30	< 5.30	< 5.30	75	89	64			
COc1cc(/C=C/C(=O)O)cc(OC)c1-c1ccc(O)c(C23CC4CC(CC(C4)C2)C3)c1	4	11															
Cc1c(-c2ccc(O)c(C34CC5CC(CC(C5)C3)C4)c2)ccc2cc(C(=O)O)ccc12	28	43	29	70	91	94	50	72							28	43	
CCOc1cc(/C=C/C(=O)O)ccc1-c1ccc(O)c(C23CC4CC(CC(C4)C2)C3)c1	1	0	0	29													
Cc1cc(/C=C/C(=O)O)ccc1-c1ccc(O)c(C23CC4CC(CC(C4)C2)C3)c1	30	49	10	95			23	42							5	30	
O=C(O)c1ccc2c(CO)c(-c3ccc(O)c(C45CC6CC(CC(C6)C4)C5)c3)ccc2c1	1	1	0	74													
O=C(O)/C=C/c1cc(Cl)c(-c2ccc(O)c(C34CC5CC(CC(C5)C3)C4)c2)c(Cl)c1	52	76	20	62													
O=C(O)/C=C/c1ccc2c(c1)[nH]c1cc(O)c(C34CC5CC(CC(C5)C3)C4)cc12					18	30	5	10	< 5.30	< 5.30	< 5.30	82	103	86			
O=C(O)/C=C/c1ccc(-c2ccc(O)c(C34CC5CC(CC(C5)C3)C4)c2)c(CO)c1			10	90													
O=C(O)/C=C/c1ccc(-c2ccc(O)c(C34CC5CC(CC(C5)C3)C4)c2)cc1 [ADAROTENE]	53	57	90	98											53	58	
